Screens deposited in PubChem by several laboratories.
Most compounds without a hit are left out; they make up all but 10% or so of the library.
Diaphorase act – compounds boosting diaphorase resazurin reduction – biochemical, uHTS, resorufin fluorescence, counter-screen for diaphorase-coupled primary assays, primary screen. Diaphorase/resazurin coupled assay, 16 min; hits give high values; 1 = vehicle wells, 0 = NADH-free wells. activation factor at 20 µM. hit rate 0.005% among 190,000. AID 1229, 2008;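 active = diaphorase activity raised at least twofold by the compound at 20 µM; inactive = activation factor below 2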
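test system = bacterial diaphorase enzyme (C. kluyveri) | quantity = enzyme 0.07 U/mL final | reagent = NADH substrate 0.114 mM plus resazurin dye 0.1 mM, final | incubation = 16 min enzyme reaction, ambient temperature | buffer or medium = HEPES pH 7.4 buffer with MgCl2 and Tween 20 | signal = fluorescence of resorufin, 544 nm excitation, 590 nm emission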
WT yeast gro inh – growth inhibition of WT strain, primary screen, mitochondrial fusion inhibitor project, WT and mutant strains, chemical genetic; hit rate 2.1% among 190,000; AID 1362, 2008; inhibition, % at 10 µM; mitochondrial fusion phenotypic screen; in the data active = inhibition above about 58%; tested in S. cerevisiae
PMI activator – activators of human PMI, primary screen, biochemical, fluorescence intensity, near-Km mannose 6-phosphate. Mannose-6-phosphate isomerase (Homo sapiens), P34949. purified human PMI, coupled resazurin fluorescence, 20 min; hits give high values; 1 = vehicle control, 0 substrate-free wells. activation factor at 20 µM. hit rate 0.005% among 190,000. AID 1214, 2008;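 active = activation factor of 2 or more at 20 µM, relative to plate controls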
Target sequence (P34949 whole entry, looked up): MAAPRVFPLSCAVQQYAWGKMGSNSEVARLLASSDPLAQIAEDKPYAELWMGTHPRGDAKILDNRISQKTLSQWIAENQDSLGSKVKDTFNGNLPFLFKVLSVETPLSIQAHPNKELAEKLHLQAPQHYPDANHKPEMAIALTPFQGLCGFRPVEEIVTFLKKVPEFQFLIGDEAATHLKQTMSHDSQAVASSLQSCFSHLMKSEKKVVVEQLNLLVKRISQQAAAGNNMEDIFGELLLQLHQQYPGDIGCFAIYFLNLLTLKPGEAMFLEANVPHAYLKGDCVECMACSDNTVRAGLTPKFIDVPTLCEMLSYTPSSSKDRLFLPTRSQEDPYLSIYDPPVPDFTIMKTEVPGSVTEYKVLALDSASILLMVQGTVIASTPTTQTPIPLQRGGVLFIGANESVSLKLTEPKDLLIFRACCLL
Lmaj promast – Leishmania major promastigote growth inhibition, primary screen | Leishmania major promastigotes, resazurin fluorescence viability | inhibition, % at 10 µM | hit rate 9% among 200,000; in the data active = inhibition above about 50%;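 also: promastigotes grown with compound for 44 hours at 28 °C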
PMI act satM6P – human PMI activators, high substrate, primary screen, biochemical, fluorescence intensity, near-saturating mannose 6-phosphate. Mannose-6-phosphate isomerase (Homo sapiens), P34949. coupled PMI enzyme assay, resazurin fluorescence, 20 min; hits give high values; 1 = untreated enzyme, 0 = substrate-free blank. activation factor at 20 µM. hit rate 0.34% among 190,000;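 active = activation factor of 2 or more at 20 µM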
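Material: human phosphomannose isomerase with PGI, G6PDH, diaphorase coupling enzymes. Quantity: 15 ng/mL PMI. Medium: HEPES pH 7.4 buffer with MgCl2 and Tween-20. Reagent: Near-saturating mannose-6-phosphate, 1.0 mM. Compound: 20 µM single dose. Times: enzyme reaction with compound 20 min at room temperature. Detection: resorufin fluorescence at Ex 544/Em 590 nm.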
Active calls of the source: *; . = no result shown.

SMILES	Diaphorase act	WT yeast gro inh	PMI activator	Lmaj promast	PMI act satM6P
Cc1cccc(NS(=O)(=O)c2cc(C(=O)N3CCc4ccccc4C3)ccc2Cl)c1C	0.7	66	1	97*	0.9
COc1ccc(C(=O)c2ccc(N3CCN(C(=O)c4ccc(F)cc4)CC3)c(F)c2)cc1Br	0.8	43	0.9	41	0.9
CCc1cc(OCCCSc2nc(C)cc(=O)[nH]2)ccc1Cl	1	29	0.9	-1	1
COc1cc2cc(CN(CCc3cccc(C)c3)C(=S)NCCCN(C)C)c(=O)[nH]c2cc1OC	1	-12	1	52*	1.1
Cn1cnnc1SCC(=O)Nc1ccc(OC(F)F)cc1	1	-13	1.1	-6	1.1
O=C(NCCC1=CCCCC1)C(=O)NCC(c1ccco1)N1CCN(c2ccccc2F)CC1 (stereo not drawn)	0.9	20	0.9	74*	1
CCCCC1CCC(c2nc(-c3cccnc3)no2)CC1 (stereo not drawn)	0.8	68*	0.9	-6	0.9
COc1cc(-c2nnc(SCc3ccccc3Cl)o2)cc(OC)c1OC	0.8	56	0.8	1	0.8
CC(C)n1c(O)c(N=NC(=O)C2COc3ccccc3O2)c2ccccc21 (stereo not drawn)	0.9	52	0.9	10	0.9
CN(c1ccccc1)S(=O)(=O)c1ccc(C(=O)Nc2nnc(-c3ccc(F)cc3)o2)cc1	0.8	46	1	4	1.1
COCCn1c(SCC(=O)Nc2ccc3c(c2)OCCO3)nnc1-c1c[nH]c2ccccc12	0.9	-6	1	-2	1
CCCCCc1ccc(CC(=O)Nn2c(C)nc3ccccc3c2=O)cc1	0.9	56	0.9	-3	1
O=C(O)c1ccc(COc2ccc3ccccc3c2/C=C2/NC(=O)N(c3ccccc3)C2=O)cc1	0.7	7	0.8	-7	0.8
COc1cc(/C=C/C(=O)c2c(O)cc(C)oc2=O)cc(OC)c1O	0.8	-10	0.7	97*	0.8
Cc1ccc(S(=O)(=O)N2CCN(c3ccnc4cc(Cl)ccc34)CC2)cc1	0.8	65*	0.9	27	0.9
CN(C)S(=O)(=O)c1ccc(C(=O)NNc2nc(-c3ccccc3)c3cc(Br)ccc3n2)cc1	0.8	-19	0.9	71*	0.9
COc1ccc(N(CC(=O)Nc2cc(Cl)ccc2OC)S(=O)(=O)c2c(C)noc2C)cc1	0.8	3	0.9	32	0.9
Cc1ccccc1CSCC(=O)Nc1ccccc1-c1ccccc1	1	74*	1	9	1.1
CC(C)NCC(O)COc1ccc(Br)cc1 (stereo not drawn)	0.7	-1	0.9	3	0.9
Cc1cc(C)n(-c2cc(C(=O)O)cc(C(=O)O)c2)n1	1	-10	1.1	3	1.1
COc1ccc(CCNC(=S)Nc2cc(C)cc(C)c2)cc1	0.9	59*	1	11	1
Cc1ccc(C)c(NC(=S)NC2CC3CCCC(C2)N3CC(C)C)c1 (stereo not drawn)	1	3	1	65*	1
CCOc1ccccc1C(=O)Nc1ccccc1-c1ccccc1	0.9	75*	0.8	73*	1
Cc1cc(N/N=C/c2ccccc2)nc(NCc2ccccc2)n1	0.9	62*	0.8	88*	0.8
CN(C)c1ccc(NS(=O)(=O)c2cc(Cl)ccc2Cl)cc1	0.7	-7	0.8	64*	0.7
SMILES	Diaphorase act	WT yeast gro inh	PMI activator	Lmaj promast	PMI act satM6P
CCOC(=O)CC(=O)CSc1nc(-c2ccccc2)cc(-c2ccccc2)c1C#N	0.9	-30	0.9	-6	0.9
O=C(CNC(=O)c1cccc(F)c1)N/N=C/c1cc(Br)ccc1OCc1ccccc1	0.7	20	0.8	51*	0.8
COc1ccc(NC(=O)N2CCN(c3nc(-c4cccc(OC)c4)cs3)CC2)cc1	0.8	16	0.8	79*	0.8
Cc1ccccc1C(=O)/C=C1/c2ccccc2CC(C)(C)N1C	1	-1	1	28	1
COc1ccc(Cl)cc1N(CC(=O)NC(C)(C)C)S(=O)(=O)c1ccc(C)c([N+](=O)[O-])c1	0.8	31	0.8	96*	0.8
COCc1cc(=O)[nH]c2cc(NC(=O)C3CC3)c(C)cc12	1	11	1	-8	1
CCc1cccc2c1NC(=O)[C@]21[C@@H]2C(=O)N(Cc3ccccc3)C(=O)[C@@H]2[C@@H]2CCCN21	0.8	5	1.1	41	0.9
O=[N+]([O-])c1cccnc1N1CCC(c2cc(-c3ccc(Cl)cc3)n[nH]2)CC1	0.8	72*	0.9	17	0.9
Cc1ccc(C)c(NS(=O)(=O)c2cc(C(=O)NCCSC3CCCCC3)ccc2C)c1	0.8	34	0.9	97*	0.7
CC(=O)Nc1ccc(NC(=O)CN(c2ccc(F)cc2)S(=O)(=O)c2ccc3c(c2)OCCO3)cc1	0.9	-14	1	21	1
OC(CNCC(c1ccc(Cl)cc1Cl)c1c[nH]c2ccccc12)c1ccccc1 (stereo not drawn)	1.1	98	1	100*	1
CCOc1ccc(N2C(=O)CS/C2=N/NC(=O)COc2ccc3ccccc3c2)cc1	0.9	21	1	99*	1
CCOc1cc(/C=C2/SC(=S)N(C)C2=O)ccc1Oc1ccc([N+](=O)[O-])cc1[N+](=O)[O-]	0.9	-6	1.1	63*	0.9
O=c1ccn(-c2ccccc2)[nH]1	1	-1	1	-1	1
Oc1[nH]c2c(Cl)cc(Cl)cc2c1N=NC(=S)NCC1CCCO1 (stereo not drawn)	0.8	40	0.9	98*	0.9
Cc1cc2c3c(c1C)C1(C(=O)N3C(C)(C)CC2C)C(C#N)=C(N)Oc2cc(O)ccc21 (stereo not drawn)	0.7	-3	0.9	70*	0.9
COc1ccc(Nc2nc(Nc3ccc(OC)cc3OC)nc(N3CCN(C)CC3)n2)c(OC)c1	0.9	22	0.8	77*	1
O=C1C(c2ccccc2)SC(=Nc2ccccc2)N1S(=O)(=O)c1ccccc1 (stereo not drawn)	1	-5	0.7	-6	1
Cc1nnc2n(Cc3ccccc3)c(=O)c3c4c(sc3n12)CN(Cc1ccccc1)CC4	0.8	.	0.9	.	0.9
CCN(CC)S(=O)(=O)c1ccc(C(=O)OCC(=O)Nc2ccc(-c3nc4ccc(C)cc4s3)cc2)cc1	1	-34	0.9	58*	0.9
COc1cccc(Nc2nc(-c3sc(NC(=O)c4ccccc4)nc3C)cs2)c1	0.8	66*	1	20	0.9
CCc1nnc(NC(=O)CSc2nnc(-c3c[nH]c4ccccc34)n2C)s1	0.9	-8	1	-7	1
O=C(NC1CC1)C1=NOC(CNc2ncc(C(F)(F)F)cc2Cl)C1 (stereo not drawn)	0.9	12	1.1	-3	1.1
C/C(=N\NC(=S)NCc1ccccc1)c1ccc2c(c1)OCCO2	0.8	57	0.9	5	0.8
